Assay outcomes: PubChem BioAssay, several laboratories
Only some compounds are listed: those with a hit (about 4.1% of all), similar ones and a draw of the others.
Autophagy mod: autophagy modulators in MEF cells, primary screen, imaging, high-content, MEF GFP-LC3. MEF GFP-LC3 puncta imaging; test concentration mostly 10 µM. calls only at 10 µM (by protocol). 0.98% of 190,000 active;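 active = percentage of spot-positive cells more than 3 SD above its plate mean, without a fluorescence outlier flag or 80% toxicity; inconclusive = no clear call, values can overlap the other calls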;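 also: spot-positive cell cutoff set from DMSO-treated cells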
Cl transport mod: KCC2 cotransporter modulators, thallium flux, primary screen, cell-based, HEK293 KCC2, FluoZin-2 fluorescence, MLSMR | Solute carrier family 12 member 5 (Homo sapiens), Q9H2X9 | KCC2 cells, thallium flux FluoZin-2 fluorescence | B-score of Tl+ flux slope (higher = more flux/activation; lower = inhibition) at 10 µM | 2.2% of 190,000 active | AID 1456, 2008;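 active = thallium flux slope and its plate-corrected score both differing from the plate sample mean at a set confidence after two filtering rounds, in either direction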;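 also: slope of fluorescence scaled to starting intensity during 10 to 20 s after thallium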
Target sequence (Q9H2X9 whole entry, looked up): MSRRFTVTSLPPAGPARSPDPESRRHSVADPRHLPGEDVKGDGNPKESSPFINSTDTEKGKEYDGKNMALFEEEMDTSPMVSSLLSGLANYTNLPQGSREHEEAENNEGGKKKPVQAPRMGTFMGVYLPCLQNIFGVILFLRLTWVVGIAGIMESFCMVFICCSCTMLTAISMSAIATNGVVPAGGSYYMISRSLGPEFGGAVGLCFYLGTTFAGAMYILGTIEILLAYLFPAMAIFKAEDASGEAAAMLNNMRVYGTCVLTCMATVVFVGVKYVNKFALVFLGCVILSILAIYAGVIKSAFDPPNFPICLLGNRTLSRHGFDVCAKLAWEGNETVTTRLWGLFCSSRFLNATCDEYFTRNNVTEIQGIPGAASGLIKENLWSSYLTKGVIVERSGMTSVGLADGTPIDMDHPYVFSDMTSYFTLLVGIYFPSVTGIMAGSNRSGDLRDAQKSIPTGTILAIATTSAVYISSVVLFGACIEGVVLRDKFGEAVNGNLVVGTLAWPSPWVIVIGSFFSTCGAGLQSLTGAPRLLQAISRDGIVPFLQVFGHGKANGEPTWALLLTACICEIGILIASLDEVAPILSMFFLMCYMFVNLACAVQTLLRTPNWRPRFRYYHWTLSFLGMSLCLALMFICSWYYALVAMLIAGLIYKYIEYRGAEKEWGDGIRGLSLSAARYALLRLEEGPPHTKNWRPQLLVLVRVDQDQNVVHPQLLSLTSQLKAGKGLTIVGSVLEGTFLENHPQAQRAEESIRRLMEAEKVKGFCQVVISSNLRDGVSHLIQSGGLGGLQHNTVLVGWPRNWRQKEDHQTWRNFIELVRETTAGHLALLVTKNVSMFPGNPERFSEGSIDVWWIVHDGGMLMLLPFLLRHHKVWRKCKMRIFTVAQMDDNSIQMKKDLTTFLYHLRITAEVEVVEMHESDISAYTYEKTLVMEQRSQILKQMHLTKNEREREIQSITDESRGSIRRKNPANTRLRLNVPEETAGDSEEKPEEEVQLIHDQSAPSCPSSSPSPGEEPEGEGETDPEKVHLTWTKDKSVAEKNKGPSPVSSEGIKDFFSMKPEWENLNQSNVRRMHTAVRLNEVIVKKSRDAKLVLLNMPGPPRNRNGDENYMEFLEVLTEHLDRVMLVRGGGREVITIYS
Dynein cargo inh: inhibitors of GR-EGFP nuclear translocation, primary screen, dynein cargo transport inhibitor project, imaging, high-content, 3617.4 mouse cells. z-score, hits read low. test concentration mostly 20 µM; stimulated with dexamethasone, 1 µM; stronger effect = lower value. AID 1381, 2008. 0.47% of 220,000 active;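 active = plate z-score of nuclear minus cytoplasmic receptor signal below a set negative limit, without overly bright fluorescence or cell loss, cut at about -3.5 in these data, passing the limit was not always enough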;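 also: z-score of nuclear minus cytoplasmic ring GR-EGFP intensity difference per well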
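Medium: Induction medium lacking tetracycline, stripped serum | Probe or stimulus: 1.0 µM final dexamethasone stimulus | Schedule: 48 h induction, then 1 h compound, then 30 min agonist, 37 °C | Signal: Automated 10x imaging of fixed Hoechst-stained cells | Evaluation: Per-cell GR-EGFP intensity, nucleus versus surrounding cytoplasmic ring, well-averaged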
ROMK primary: ROMK potassium channel modulators, primary screen, cell-based, thallium flux, MLSMR library; B-score at 10 µM; AID 1918, 2009; ATP-sensitive inward rectifier potassium channel 1 (Homo sapiens), P48048; 2% of 130,000 active; Tet-inducible ROMK, thallium flux fluorescence; actives lie on both sides;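 active = signal ratio slope over the read window, or its plate-corrected B-score, at least 3 SD from the plate mean, either direction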;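 also: B-score of the F/F0 ratio slope over 7 to 12 s after thallium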
DTT redox prof: compounds producing H2O2 with reducing agent – biochemical, NIH compound library profiling, artefact control for MLSCN library redox annotation, primary screen | activation, % at 10 µM | DTT-dependent redox cycling H2O2, phenol red/HRP absorbance; 100% = 100 µM peroxide control, 0% = buffer | 0.03% of 200,000 active;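 active = activation of at least 50% relative to the plate's high and low controls in the primary single-dose screen; inactive = activation below 50%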;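 also: compound incubated with DTT at 0.8 mM final as the reducing agent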
KCC2 sec1: KCC2 modulators in sodium-free buffer, confirmation, cell-based, HEK293 KCC2, thallium flux, secondary assay; shares compounds with Cl transport mod; FluoZin2 fluorescence; stronger effect = higher value; normalised thallium flux (F/F0 slope) at 10 µM; 15% of 3,700 active; AID 1713, 2009;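 active = thallium flux slope above the same plate's solvent-only control mean plus 3 SD; inconclusive = the two replicate wells disagree; inactive = no significant difference from solvent-only control wells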
KCC2 bumet counter: thallium flux persisting under bumetanide in KCC2 cells, confirmation, counter-screen for KCC2 modulator project, cell-based, HEK293 KCC2, FluoZin2, secondary assay 3; shares compounds with Cl transport mod; HEK293-KCC2 + bumetanide/ouabain; stronger effect = higher value; normalized thallium flux at 10 µM; 49% of 3,700 active; AID 1714, 2009;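 active = thallium entry rate above the same plate's blocked-transporter control wells by more than 3 SD; inconclusive = the two repeat wells disagree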;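 also: raw slope of fluorescence over initial fluorescence between 10 and 20 s after thallium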
KCC2 secondary2: KCC2 modulators without ouabain present, confirmation, cell-based, HEK293 KCC2, thallium flux, FluoZin2, secondary assay 2; AID 1715, 2009; normalized thallium flux at 10 µM; thallium flux FluoZin2 fluorescence; actives lie on both sides; F/F0 rise rate, 10–20 s post-thallium; 23% of 3,700 active; shares compounds with Cl transport mod;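 active = thallium flux slope more than 3 SD above or below the plate's solvent-only control mean, mostly below; inconclusive = the two repeat wells disagreed; inactive = no significant shift from solvent-only controls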;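 also: raw slope with 0.1% DMSO as baseline and bumetanide as block control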
HEK counter1: thallium flux modulation in parental HEK cells, confirmation, counter-screen for KCC2 modulator project, cell-based, counterscreen 1; shares compounds with Cl transport mod; 46% of 3,700 active; thallium flux rate (normalised fluorescence) at 10 µM; HEK293 parental cells, thallium flux FluoZin2, ouabain; baseline-ratio fluorescence slope, 10–20 s after thallium;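 active = thallium flux rate significantly above the same plate's solvent-only control wells, beyond their mean plus 3 SD; inconclusive = the two replicate wells gave conflicting results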
KCC2 ouabain: KCC2 inhibitors and activators, ouabain retest, confirmation, HEK-KCC2 cells. shares compounds with Cl transport mod. HEK293-KCC2, thallium flux FluoZin2 fluorescence; bidirectional: low = inhibitor, high = activator. raw Tl+ flux slope (below DMSO = inhibition, above = activation) at 10 µM. 48% of 3,700 active;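 active = thallium flux slope beyond 3 SD from same-plate DMSO control mean in most replicates, usually higher, sometimes lower; inconclusive = repeat tests gave conflicting results; inactive = no significant difference from controls in most replicates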;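 also: slope of initial-normalized fluorescence between seconds 10 and 20 after thallium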
HEK293 Tl flux2: native HEK Tl+ uptake effects, second counter-screen – HEK cells, counterscreen 2, counter-screen for KCC2 modulator project, confirmation; HEK293 parental, thallium flux FluoZin-2 fluorescence slope; 33% of 3,700 active; shares compounds with Cl transport mod; thallium flux slope at 10 µM;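 active = thallium flux slope above the same plate's solvent-control mean plus 3 SD in both duplicate wells; inconclusive = duplicate wells that disagreed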;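 also: run without ouabain in cells lacking the KCC2 cotransporter; slope of fluorescence scaled to its starting value between 10 and 20 s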
Numbers without * were called inactive; i = inactive; ? = inconclusive; / = no result given.

SMILES	Autophagy mod	Cl transport mod	Dynein cargo inh	ROMK primary	DTT redox prof	KCC2 sec1	KCC2 bumet counter	KCC2 secondary2	HEK counter1	KCC2 ouabain	HEK293 Tl flux2
S=c1[nH]nc(COc2ccccc2)n1/N=C/c1ccc(Br)s1	i	51*	1.7	0.032	-1	?	0.077*	0.034	0.022*	0.027*	0.026*
COc1ccc(OCCNc2cc(N3CCOCC3)ccc2[N+](=O)[O-])cc1	i	-4.7*	-0.12	/	1	0.0083	0.0061	0.034	0.0074	0.021	0.011
CCOC(=O)c1ccccc1NC(=O)CSc1nc(N)cc(=O)[nH]1	/	-0.46	0.43	/	/	/	/	/	/	/	/
O=C(NC(=S)Nc1ccc2c(c1)OCCO2)c1ccc(F)cc1Cl	i	16*	1.5	-0.081	0	0.0099	0.022*	0.033	0.012*	?	0.011
C/C(=N\NC(=O)c1cccc([N+](=O)[O-])c1)c1cccc(NC(=O)C2CC2)c1	i	/	0.82	/	0	/	/	/	/	/	/
CCOC(=O)c1sc(NC(=O)C2CCC2)cc1C	i	-0.59	-0.43	-0.12	0	/	/	/	/	/	/
Oc1nc(Nc2ccc(F)cc2)sc1/C=C1\C=Nc2ccccc21	/	-0.64	0.42	1.5	/	/	/	/	/	/	/
Cc1ccc(-c2csc3ncn(CC(=O)N4CCOCC4)c(=O)c23)cc1C	i	/	2	-1.2	0	0.011	?	0.036	0.0048	0.021	0.012
O=C(c1ccccc1)N1CCCC(c2nc3c(nnn3Cc3ccccc3)c(=O)[nH]2)C1 (stereo unspecified)	i	-0.81	-0.19	/	1	/	/	/	/	/	/
CCc1cccc(NC(=O)c2ccc3c(=O)n4c(nc3c2)CCCCC4)c1	/	-2.6	0.8	-0.28	/	/	/	/	/	/	/
CNc1ccc2nnc(C(F)(F)C(F)(F)C(F)(F)F)n2n1	i	-0.29	-0.15	0.44	0	/	/	/	/	/	/
N#Cc1nc(-c2ccco2)oc1N1CCN(Cc2ccccc2)CC1	i	/	-0.65	-0.42	-1	0.0081	0.006	0.026*	0.0069	0.028*	0.0098
O=C(NCc1ccco1)C(=O)NCC1OCCN1C(=O)c1ccc(Cl)cc1 (stereo unspecified)	/	-0.81	-0.64	0.29	/	/	/	/	/	/	/
N#Cc1cnn2ccn(C3OC(CO)C(O)C3O)c12 (stereo unspecified)	/	1	1.4	/	/	/	/	/	/	/	/
COc1cccc(CNC(=O)Cn2cccc2)c1	i	9.6*	0.25	-0.28	1	0.009	0.0051	0.038	0.0046	0.021	0.011
CN1/C(=C/C(=O)C2CCC2)Sc2ccccc21	i	-4.6*	-1	/	2	0.0055	0.0043	0.022*	0.0069	0.014*	0.0092
CCn1c(SCC(=O)Nc2ccc(Cl)cc2)nc2nc3c(cc2c1=O)CCCC3	i	4.8*	0.2	/	0	?	0.015*	0.033	0.013*	?	0.013*
O=C(c1ccccc1)c1ccccc1C(=O)N1CCN(C(=O)c2ccccc2)CC1	i	0.23	-0.14	0.47	0	/	/	/	/	/	/
Cn1nccc1C(=O)OCC(=O)Nc1nc(-c2ccccc2)cs1	i	-5.3*	0.4	/	-3	0.016	0.0049	0.022*	0.0076	0.015	0.01
COc1ccc(N2CCN(c3ncnc4c3[nH]c3ccccc34)CC2)cc1	i	0.22	-0.24	1.6	0	/	/	/	/	/	/
CC1CN=C(N(C(=S)Nc2ccccc2)c2cccc(C(F)(F)F)c2)S1 (stereo unspecified)	/	0	-0.91	/	/	/	/	/	/	/	/
CCN(CC)C(=O)NC1CCCCCCC1	i	0.27	-0.86	-0.47	0	/	/	/	/	/	/
CCCCN(C(=O)c1ccc(NC(=O)C(C)C)cc1)c1ccccc1	i	0.091	-0.66	0.59	0	/	/	/	/	/	/
COc1cc(C(=O)NNC(=S)NC(=O)c2ccc(Cl)cc2)cc(OC)c1OC	i	13*	-0.62	0.42	-1	0.017*	0.028*	0.038	0.017*	0.033*	0.012*
CCOC(=O)Cc1csc(NC(=O)c2cc(C)cc(C)c2)n1	i	0.91	1.4	0.97	1	/	/	/	/	/	/
SMILES	Autophagy mod	Cl transport mod	Dynein cargo inh	ROMK primary	DTT redox prof	KCC2 sec1	KCC2 bumet counter	KCC2 secondary2	HEK counter1	KCC2 ouabain	HEK293 Tl flux2
CC(=O)N1CCN(CC(=O)Nc2ccc([N+](=O)[O-])cc2Br)CC1	i	/	-0.11	-0.43	11	/	/	/	/	/	/
N#Cc1cc(-c2ccccc2)nc(NN)n1	/	0.02	-0.53	/	/	/	/	/	/	/	/
CCCc1cc(C(=O)Nc2sc3c(c2C#N)CCC3)no1	/	6.2*	-0.47	/	0	0.0078	0.024*	0.029	0.018*	?	0.016*
O=C(NC(=S)N1CCN(c2nc(-c3ccccc3)cs2)CC1)c1cccnc1	i	34*	-0.28	1.1	0	0.028*	0.11*	?	0.041*	0.07*	0.015*
COc1ccc(/C(C)=N/Nc2nc3ccccc3n3cnnc23)cc1OC	/	-2.3	-1.3	-0.26	/	/	/	/	/	/	/
S=c1[nH]nc(-c2cccc(Cl)c2)n1Cc1ccccc1	i	4*	-0.33	-0.83	0	0.015*	0.044*	0.037	?	0.038*	?
